Measurements as given in ChEMBL document CHEMBL1146744, “Efficient synthesis and structure-activity relationship of honokiol, a neurotrophic biphenyl-type neolignan” (2004).

How the values were obtained:
[1] = system: Rattus norvegicus; assay: Neurite length after administration (0.1 uM) in rat cortical neurons; type: functional
Procedure, shortened: (§1)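 E18 Sprague-Dawley rat fetal cortical neurons were plated at 5000 cells/cm² on poly-L-lysine in DMEM with 10% FBS and penicillin/streptomycin for 24 h. They were then switched to serum-free Neurobasal with 2% B27 containing the sample, with 0.5% ethanol as vehicle control. Cells were fixed in PFA and stained with anti-MAP2 (1:1000, overnight, 4 °C) and peroxidase/DAB. Primary process length was averaged over 100 random neurons.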

[2] = system: Rattus norvegicus; assay: Neurite length after administration (1 uM) in rat cortical neurons; type: functional; procedure, shortened: as §1

| Compound | Activity [1] | Activity [2] |
| --- | --- | --- |
| C=CCc1ccc(O)c(-c2ccc(O)c(CCC)c2)c1 | 128 µm | 150 µm |
| C=CCc1ccc(OC)c(-c2ccc(O)c(CC=C)c2)c1 | 133 µm | 123 µm |
| C=CCc1cc(-c2cc(CCC)ccc2O)ccc1O | 103 µm | 120 µm |
| C=CCc1ccc(O)c(-c2ccc(O)c(CC=C)c2)c1 [HONOKIOL] | 139 µm | 142 µm |
| C=CCc1ccc(O)c(-c2ccc(OC)c(CC=C)c2)c1 [METHYLHONOKIOL] | 113 µm | 114 µm |
| CCCc1ccc(O)c(-c2ccc(O)c(CCC)c2)c1 | 101 µm | 102 µm |
| C=CCc1ccc(OC)c(-c2ccc(OC)c(CC=C)c2)c1 | 112 µm | 111 µm |
